The results in this text go back to ChEMBL document CHEMBL3621054, “A new class of hybrid anticancer agents inspired by the synergistic effects of curcumin and genistein: Design, synthesis, and anti-proliferative evaluation” (Bioorg Med Chem Lett, 2015).

What all share (format): functional, cell-based
For assay [1], the system named is PC-3. As to the kind of experiment: Cytotoxicity against human androgen-independent PC3 cells assessed as cell cell viability after 3 days by WST-1 cell proliferation assay. Conditions: PC-3, 72 h. The gist of the method: (§1)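 Human prostate cancer cells (LNCaP androgen-dependent; PC-3 and DU145 androgen-independent) were exposed to drug for 3 days, and viability was read by WST-1 proliferation assay. IC50 was taken as the drug concentration giving 50% inhibition of cell viability, reported as mean ± standard error of the mean.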
In general terms: Formazan colour is commonly taken as a measure of viable cells.

Assay [2] relates to LNCaP. As to the kind of experiment: Cytotoxicity against human androgen-dependent LNCAP cells assessed as inhibition of cell viability after 3 days by WST-1 cell proliferation assay. Conditions: 72 h. The gist of the method: as §1
Assay [3] relates to DU-145. As to the kind of experiment: Cytotoxicity against human androgen-independent DU145 cells assessed as inhibition of cell viability after 3 days by WST-1 cell proliferation assay. Conditions: DU-145, 72 h. The gist of the method: as §1

Regarding `CC(C)CCn1ccnc1/C=C/C(=O)/C=C/c1coc2ccccc2c1=O`, the figures for the IC50 in assay [1], in assay [2] and in assay [3] were 3600 nM, 4000 nM and 5.8 µM, respectively.

`O=c1c(O)c(-c2ccc(O)c(O)c2)oc2cc(O)cc(O)c12` [QUERCETIN]: the results for the IC50 in assay [1], in assay [2] and in assay [3] were greater than 100000 nM, 45500 nM and greater than 100 µM, respectively.

Take `CCn1ccnc1/C=C/C(=O)/C=C/c1coc2ccccc2c1=O`: the IC50 came out at 1800 nM in assay [1], 1000 nM in assay [2] and 3 µM in assay [3].

As for `CCCn1ccnc1/C=C/C(=O)/C=C/c1coc2ccccc2c1=O`, the IC50 worked out at 2400 nM in assay [1], 2100 nM in assay [2] and 4.6 µM in assay [3].

Turning to `COc1cc(/C=C/C(=O)CC(=O)/C=C/c2ccc(O)c(OC)c2)ccc1O` [CURCUMIN], in assay [2], the IC50 was found to be 12100 nM.

Regarding `CCCCCn1ccnc1/C=C/C(=O)/C=C/c1coc2ccccc2c1=O`, the IC50 was 2100 nM in assay [1], 1800 nM in assay [2] and 2.7 µM in assay [3].

With `O=c1c(-c2ccc(O)cc2)coc2cc(O)cc(O)c12` [GENISTEIN], the IC50 is 68600 nM in assay [1], 37400 nM in assay [2] and greater than 100 µM in assay [3].

Take `CCC(CC)n1ccnc1/C=C/C(=O)/C=C/c1coc2ccccc2c1=O`: the results for the IC50 in assay [1], in assay [2] and in assay [3] were 2900 nM, 2800 nM and 5.2 µM, respectively.

For `CCC(C)n1ccnc1/C=C/C(=O)/C=C/c1coc2ccccc2c1=O` (configuration not stated), the IC50 worked out at 1800 nM in assay [1], 1300 nM in assay [2] and 3.3 µM in assay [3].

For `Cn1ccnc1/C=C/C(=O)/C=C/c1coc2ccccc2c1=O`, the IC50 came out at 2800 nM in assay [1], 2300 nM in assay [2] and 4.5 µM in assay [3].

`CC(C)n1ccnc1/C=C/C(=O)/C=C/c1coc2ccccc2c1=O`: the IC50 in assay [1] worked out at 2300 nM; in assay [2], 1200 nM; in assay [3] it was 3.3 µM.

For `CCCC(C)n1ccnc1/C=C/C(=O)/C=C/c1coc2ccccc2c1=O` (configuration not stated), the IC50 was determined as 3200 nM in assay [1], 3900 nM in assay [2] and 1.4 µM in assay [3].

Take `CCCCn1ccnc1/C=C/C(=O)/C=C/c1coc2ccccc2c1=O`: the values for the IC50 in assay [1], in assay [2] and in assay [3] were 2000 nM, 2000 nM and 4.3 µM, respectively.

Broadly, the IC50 is the midpoint of a concentration-inhibition curve.
